What was measured:
[1] = Antioxidant activity assessed as hydroxyl radical scavenging activity by chemiluminescence assay; format: functional
Method in brief: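 •OH generated from EDTA, FeSO4 and 3% H2O2 with indoxyl-b-glucuronide as the CL probe. Ultra-weak photon emission read on a high-sensitivity chemiluminescence analyzer. IC50 is the concentration inhibiting 50% of generated •OH. Trolox as positive control; triplicate.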

[2] = Antioxidant activity assessed as superoxide radical scavenging activity by chemiluminescence assay; format: functional
Method in brief: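 O2•− generated by methylglyoxal plus arginine in PBS pH 7.4, with lucigenin as the CL probe. Ultra-weak photons counted by chemiluminescence analyzer. Trolox positive control; triplicate.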

RAW264.7 [3] = assay: Antiinflammatory activity in mouse RAW264.7 cells assessed as inhibition of LPS-induced NO production by Griess reagent method; format: functional, cell-based
Method in brief: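 RAW 264.7 cells (1 × 10^5/well) in DMEM with 10% FBS, 5% CO2, 37 °C, pre-incubated overnight. Then 24 h with vehicle or compound (0.31–20.0 µg/mL; DMSO final 0.2% v/v) plus 1 µg/mL E. coli 0127:B8 LPS. Nitrite in supernatant mixed 1:1 with Griess reagent, 5 min, OD 540 nm. IC50 derived; triplicate, mean ± SE.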

[4] = Cytotoxicity against mouse RAW264.7 cells assessed as viable cells after 24 hrs by MTS assay in presence of LPS; format: cell-based; set-up: concentration or dose not given beside the values; settings: read-out: Activity
Method in brief: (§1)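 RAW 264.7 cells treated 24 h with compound (0.31–20.0 µg/mL, DMSO 0.2% v/v final), without LPS or with 1 µg/mL LPS. MTS solution (16.7% in RPMI 1640) added for 10 min; absorbance read at 490 nm.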

[5] = Cytotoxicity against mouse RAW264.7 cells assessed as viable cells after 24 hrs by MTS assay; format: cell-based; set-up: concentration or dose not given beside the values; settings: read-out: Activity; method in brief: as §1
[6] = Antiplatelet aggregatory activity in […] assessed as inhibition of collagen-induced platelet aggregation by aggregometry; format: functional; settings: Homo sapiens, Plasma
RAW264.7 [7] = assay: Ratio of IC50 for quercetin to IC50 for drug against LPS-induced NO release in mouse RAW264.7 cells by Griess reagent method; format: functional

IC50 [1]	IC50 [2]	IC50 (RAW264.7 [3])	IC50 [6]	Compound	viability at 24 h [4]	viability at 24 h [5]	Ratio IC50 (RAW264.7 [7])
27.5 µM	> 200 µM	20 µM	67.5 µM	COc1cc(C(=O)C(COC(=O)c2ccc(O)cc2)Oc2c(OC)cc(/C=C/COC(=O)c3ccc(O)cc3)cc2OC)cc(OC)c1O (stereo unspecified)	> 85%	> 85%	2.7
12.4 µM	> 200 µM	11.8 µM	26.9 µM	COc1cc([C@@H](O)[C@H](COC(=O)c2ccc(O)cc2)Oc2c(OC)cc(/C=C/COC(=O)c3ccc(O)cc3)cc2OC)cc(OC)c1O (relative stereo)	> 85%	> 85%	
19 µM	> 200 µM	101 µM	> 100 µM	COc1cc(/C=C/COC(=O)c2ccc(O)cc2)ccc1O[C@@H](COC(=O)c1ccc(O)cc1)[C@@H](O)c1cc(OC)c(O)c(OC)c1 (relative stereo)	> 85%	> 85%	
20.4 µM	> 200 µM	52.4 µM	55.2 µM	COc1cc([C@H](O)[C@H](COC(=O)c2ccc(O)cc2)Oc2c(OC)cc(/C=C/COC(=O)c3ccc(O)cc3)cc2OC)ccc1O (relative stereo)	> 85%	> 85%	
6.2 µM	53.8 µM			COc1cc(C(=O)C(COC(=O)c2ccc(O)cc2)Oc2c(OC)cc([C@@H](O)[C@H](O)COC(=O)c3ccc(O)cc3)cc2OC)cc(OC)c1O (relative stereo)			
			75.4 µM	CC(=O)Oc1ccccc1C(=O)O [ASPIRIN]			
27.4 µM	> 200 µM		> 100 µM	CCO[C@@H](c1ccc(O)c(OC)c1)[C@H](CO)Oc1c(OC)cc([C@@H]2CC(=O)c3c(O)cc(O)cc3O2)cc1OC [QUIQUELIGNAN A]			
19.9 µM	> 200 µM	36 µM	43.3 µM	CCO[C@@H](c1ccc(O)c(OC)c1)[C@@H](COC(=O)c1ccc(O)cc1)Oc1c(OC)cc([C@@H]2CC(=O)c3c(O)cc(O)cc3O2)cc1OC [QUIQUELIGNAN B]	> 85%	> 85%	
15.3 µM	> 200 µM	63.4 µM	49.4 µM	CCO[C@H](c1ccc(O)c(OC)c1)[C@@H](CO)Oc1c(OC)cc(-c2cc(=O)c3c(O)cc(O)cc3o2)cc1OC [QUIQUELIGNAN C]	> 85%	> 85%	
4.4 µM	32.8 µM			Cc1c(C)c2c(c(C)c1O)CCC(C)(C(=O)O)O2 (stereo unspecified) [TROLOX]			

Compound	IC50 [1]	IC50 [2]	IC50 (RAW264.7 [3])	IC50 [6]	viability at 24 h [4]	viability at 24 h [5]	Ratio IC50 (RAW264.7 [7])
O=c1c(O)c(-c2ccc(O)c(O)c2)oc2cc(O)cc(O)c12 [QUERCETIN]			54.3 µM				
